Results gathered from unrelated publications.

| Compound | cell line | assay | setting | endpoint | value |
| --- | --- | --- | --- | --- | --- |
| C/C(=N\O)c1ccc(-c2ccc(C#N)cc2)c(Cl)c1O | NCI-H1299 | cell growth or viability, MTT | 30 µM, 48 h | viability | 75% |
| C=CC(=O)N1CCC[C@@H](n2nc(-c3ccc(Oc4ccccc4)cc3)c3c(N)ncnc32)C1 | BCWM1 | cell growth or viability | 48 h | GI50 | 0.57 µM |
| Cc1cc(Nc2ccc(C(=O)N/N=C/c3cccs3)cc2)c2cccc(O)c2n1 | SMMC-7721 | cell growth or viability, MTT | 20 µM | inhibition | 40.7% |
| COc1cc(/C=C/C(=O)/C=C(O)/C=C/c2cccnc2)ccc1O | CHO-K1 | cell growth or viability, MTT | 72 h | IC50 | 21.4 µM |
| COc1ccc(/C=N/NC(=O)c2ccc(Nc3cc(C)nc4c(O)cccc34)cc2)cc1O | SMMC-7721 | cell growth or viability, MTT | 20 µM | inhibition | 30.3% |
| C/C(=N\O)c1ccc(-c2ccc(C(F)(F)F)cc2)c(Cl)c1O | NCI-H1299 | cell growth or viability, MTT | 30 µM, 48 h | viability | 89% |
| Clc1ccc(-c2nc3ccccc3[nH]2)cc1 | human Rhabdomyosarcoma cell | cell growth or viability, MTT | 48 h | IC50 | > 100 µM |
| Cn1nnc2c(C(N)=O)ncn2c1=O | MKN-45 | cell growth or viability | – | EC50 | 491000 nM |
| COc1ccc(-c2nc3ccc(C)cc3[nH]2)cc1O | human Rhabdomyosarcoma cell | cell growth or viability, MTT | 48 h | IC50 | 48.7 µM |
| C/C(=N\O)c1ccc(-c2cccc(OC(F)(F)F)c2)c(Cl)c1O | NCI-H1299 | cell growth or viability, MTT | 30 µM, 48 h | viability | 83% |
| Cc1ccc2nc(-c3ccc(Cl)c(Cl)c3)n(Cc3ccccc3)c2c1 | human Rhabdomyosarcoma cell | cell growth or viability, MTT | – | IC50 | 78.9 µM |
| FC(F)(F)SCCOc1ccc(Oc2ccccc2)cc1 | Vero | cell growth or viability | 72 h | CC50 | > 20 µM |
| COC(=O)c1ccc2c(c1)NC(=O)/C2=C(\Nc1ccc(N(C)C(=O)CN2CCN(C)CC2)cc1)c1ccccc1 | L929 | cell growth or viability, MTT | 10 µM, 24 h | inhibition | < 50% |
| C/C(=N\O)c1ccc(-c2ccc(F)cc2)c(Cl)c1O | NCI-H1299 | cell growth or viability, MTT | 30 µM, 48 h | viability | 69% |
| Cc1cc(Nc2ccc(C(=O)N/N=C/C3CCCCC3)cc2)c2cccc(O)c2n1 | SMMC-7721 | cell growth or viability, MTT | 20 µM | inhibition | 26.3% |
| C[C@@H](Oc1cc(-c2cnn(C3CCNCC3)c2)cnc1N)c1c(Cl)ccc(F)c1Cl | NCI-H3122 | cell growth or viability, MTT | 0.008 µg/mL, 72 h | inhibition | 18.1% |
| O=C(/C=C(O)/C=C/c1ccncc1)/C=C/c1c[nH]c2ccccc12 | CHO-K1 | cell growth or viability, SRB | 72 h | IC50 | 66.3 µM |
| C/C(=N\O)c1ccc(-c2ccc(O)c(Cl)c2)c(Cl)c1O | NCI-H1299 | cell growth or viability, MTT | 30 µM, 48 h | viability | 80% |
| C=C(F)C(=O)N1CCN(c2nc(OC[C@@H]3CCCN3C)nc3c2CCN(c2cccc4cccc(Cl)c24)C3)C[C@@H]1CC#N | NCI-H1437 | cell growth or viability, ATP luminescence | 5 days | GI50 | 2.22 µM |
| COc1cc(Nc2nccc(-c3cnn4nc(OC)ccc34)n2)cc(C(F)(F)F)c1 | OV56 | cell growth or viability, ATP luminescence | – | IC50 | 1.4 µM |
| COc1ccc(-c2nc3ccc(C)cc3[nH]2)cc1OC | human Rhabdomyosarcoma cell | cell growth or viability, MTT | 48 h | IC50 | > 100 µM |
| CCn1cc(-c2cccc(C(F)(F)F)c2)c2sc(C(=N)NC3CCS(=O)(=O)CC3)cc2c1=O | HL-60 | cell growth or viability | 7 days | EC50 | 433 nM |

| Compound | cell line | assay | setting | endpoint | value |
| --- | --- | --- | --- | --- | --- |
| Cc1cc(Nc2ccc(C(=O)N/N=C/c3ccccc3)cc2)c2cccc(O)c2n1 | SMMC-7721 | cell growth or viability, MTT | 20 µM | inhibition | 28.5% |
| C=CC(=O)N1CCN(c2nc(=O)n(-c3c(C)ccnc3C(C)C)c3nc(-c4c(O)cccc4F)c(F)cc23)[C@@H](C)C1 | NCI-H1437 | cell growth or viability, ATP luminescence | 5 days | GI50 | > 10 µM |
| N#CSCCOc1ccccc1Oc1ccccc1 | Vero | cell growth or viability | 72 h | CC50 | > 20 µM |
| Cc1cc(Nc2ccc(C(=O)N/N=C/c3ccc(N(C)C)cc3)cc2)c2cccc(O)c2n1 | SMMC-7721 | cell growth or viability, MTT | 20 µM | inhibition | 33.6% |
| CC(=O)c1c(C)c2cnc(Nc3ccc(N4CCNCC4)cn3)nc2n(C2CCCC2)c1=O | HCC70 | cell growth or viability, resazurin | – | GI50 | > 5 µM |
| Cc1ccc(NC(=O)NCc2ccc3c(c2)CN(C2CCC(=O)NC2=O)C3=O)cc1Cl (stereo not shown) | MHHCALL4 | cell growth or viability, ATP luminescence | – | EC50 | 0.0019 nM |
| O=C(/C=C(O)/C=C/c1cccnc1)/C=C/c1c[nH]c2ccccc12 | CHO-K1 | cell growth or viability, MTT | 72 h | IC50 | 9.2 µM |
| CC(=O)c1cccc(N=Nc2c(C(=O)O)cc(O)c(O)c2O)c1 | RAW264.7 | IL-6 release, inhibitor, ELISA | 10 µM, LPS-stimulated | inhibition | 43% |
| Cc1cc(Nc2ncc(Cl)c(Nc3ccccc3S(=O)(=O)C(C)C)n2)c(OC(C)C)cc1C1CCNCC1 | NCI-H3122 | cell growth or viability, MTT | 0.0032 µg/mL, 72 h | inhibition | 10.3% |
| Cc1cc(Nc2ccc(C(=O)N/N=C/c3cc4ccccc4[nH]3)cc2)c2cccc(O)c2n1 | SMMC-7721 | cell growth or viability, MTT | 20 µM | inhibition | 54.3% |
| FC(F)(F)[Se]CCOc1cccc(Oc2ccccc2)c1 | Vero | cell growth or viability | 72 h | CC50 | > 20 µM |
| Cc1cc2c(cc1N1C(=O)c3cccc4c(CCCO)ccc(c34)C1=O)n(C)c(=O)n2C (racemic) | CHL-1 | cell growth or viability, resazurin | – | GI50 | 7.4 µM |
| O=C(/C=C(O)/C=C/c1ccc[nH]1)/C=C/c1c[nH]c2ccccc12 | CHO-K1 | cell growth or viability, SRB | 72 h | IC50 | 9.64 µM |
| Fc1cccc(Cl)c1-c1nc2ccccc2[nH]1 | human Rhabdomyosarcoma cell | cell growth or viability, MTT | 48 h | IC50 | > 100 µM |
| COc1cc(/C=C/C(=O)/C=C(O)/C=C/c2ccnc3ccccc23)ccc1O | CHO-K1 | cell growth or viability, SRB | 72 h | IC50 | 19.3 µM |
| Cc1ccc2nc(-c3ccc4c(c3)OCO4)[nH]c2c1 | human Rhabdomyosarcoma cell | cell growth or viability, MTT | 48 h | IC50 | > 100 µM |
| COc1cc(/C=C/c2cc(/C=C/c3cccnc3)[nH]n2)ccc1O | CHO-K1 | cell growth or viability, MTT | 72 h | IC50 | 13.2 µM |
| Clc1ccccc1-c1nc2ccccc2[nH]1 | human Rhabdomyosarcoma cell | cell growth or viability, MTT | 48 h | IC50 | 42.4 µM |
| Cc1cc(Nc2ccc(C(=O)N/N=C/c3ccncc3)cc2)c2cccc(O)c2n1 | SMMC-7721 | cell growth or viability, MTT | 20 µM | inhibition | 17.1% |
| Cc1ccc2nc(-c3cc(Br)ccc3O)[nH]c2c1 | human Rhabdomyosarcoma cell | cell growth or viability, MTT | 48 h | IC50 | 10.4 µM |
| N[C@@H]1CCCN(c2c(/C=C3\SC(=O)NC3=O)cccc2-c2ccccc2)C1 | U-266 | cell growth or viability, thymidine uptake | – | GI50 | 4.27 µM |
